Reference: article PMC3123137 (Journal of immunology (Baltimore, Md. : 1950), 2011)
“Also recorded” adds a separate entry of the source. Bridge positions count the residues as written; N and C are the ends. Ends that are not written are not given here.

Assays:
immune cells = details: addition to blood, hemodialysis; ref [15]; cited from earlier work
complement activation = details: cited from earlier work
cells = details: soluble inhibitor or heparin-coated surface; ref [8]–[11]; cited from earlier work
sheep erythrocytes = assay: Hemolytic assay; format: cell-based
In short: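 Sheep erythrocytes washed in VBS–5 mM Mg2+/EGTA; cell amount set by water-lysis titration to give OD405 ~1. Serially diluted test compound or anti-factor H SCR19–20 mAb mixed with cells and human lepirudin plasma (1:10 in VBS–Mg2+/EGTA), 37°C, 1 h, shaking. Lysis read as supernatant OD405 after centrifugation. Run ≥3 times with different donors' plasma; means ± SD of a representative run.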

[1] = system: alternative pathway of complement; assay: Inhibition of biomaterial-induced AP activation by immobilized peptide; format: biochemical, human
factor H [2] = target: T1, factor H (Homo sapiens, UniProt P08603); assay: ELISA, binding of purified factor H to immobilized peptide; details: summary statement
In short: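 Streptavidin (10 μg/ml in PBS) was coated overnight at 4°C and blocked with 2% BSA in PBS. Biotinylated test peptide or biotinylated linear compstatin control was added at 10 μg/ml for 30 min at RT. Purified human factor H was serially diluted in PBS from 2.5 μg/ml and bound for 1 h. Detection used goat anti-human factor H pAb, then HRP anti-goat IgG. Means ± SD, representative of three experiments.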

factor H [3] = target: T1, factor H; assay: Factor H capture from lepirudin plasma by immobilized peptide; format: binding; details: no streptavidin-biotin conjugation
plasma proteins = details: ref [56], [57]; cited from earlier work
various cells = details: ref [11], [58], [59]; cited from earlier work
fH1–4 = fH1–4 (Homo sapiens, UniProt P08603); assay: Monoclonal phage ELISA, N-terminal fragment; format: binding; details: phage clone; coated wells, 1 h room temperature, anti-M13 HRP/ABTS
In short: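 Wells were coated overnight at 4°C with recombinant factor H SCR1–4 (5 μg/ml in PBS), with BSA wells in parallel, then blocked with 5% milk in PBST for 1 h. Amplified single third-round plaques were bound for 1 h at RT and washed six times with PBST. Detection used HRP anti-M13 mAb with ABTS. An unrelated cyclic-peptide phage served as control, and C3b as negative control.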

[4] = system: factor H cofactor activity; assay: Factor H cofactor activity assay; format: biochemical, human; details: peptide expressed as fusion protein with phage PIII domain (Supplemental Fig. 2)

T1 sequence (P08603 19-1231): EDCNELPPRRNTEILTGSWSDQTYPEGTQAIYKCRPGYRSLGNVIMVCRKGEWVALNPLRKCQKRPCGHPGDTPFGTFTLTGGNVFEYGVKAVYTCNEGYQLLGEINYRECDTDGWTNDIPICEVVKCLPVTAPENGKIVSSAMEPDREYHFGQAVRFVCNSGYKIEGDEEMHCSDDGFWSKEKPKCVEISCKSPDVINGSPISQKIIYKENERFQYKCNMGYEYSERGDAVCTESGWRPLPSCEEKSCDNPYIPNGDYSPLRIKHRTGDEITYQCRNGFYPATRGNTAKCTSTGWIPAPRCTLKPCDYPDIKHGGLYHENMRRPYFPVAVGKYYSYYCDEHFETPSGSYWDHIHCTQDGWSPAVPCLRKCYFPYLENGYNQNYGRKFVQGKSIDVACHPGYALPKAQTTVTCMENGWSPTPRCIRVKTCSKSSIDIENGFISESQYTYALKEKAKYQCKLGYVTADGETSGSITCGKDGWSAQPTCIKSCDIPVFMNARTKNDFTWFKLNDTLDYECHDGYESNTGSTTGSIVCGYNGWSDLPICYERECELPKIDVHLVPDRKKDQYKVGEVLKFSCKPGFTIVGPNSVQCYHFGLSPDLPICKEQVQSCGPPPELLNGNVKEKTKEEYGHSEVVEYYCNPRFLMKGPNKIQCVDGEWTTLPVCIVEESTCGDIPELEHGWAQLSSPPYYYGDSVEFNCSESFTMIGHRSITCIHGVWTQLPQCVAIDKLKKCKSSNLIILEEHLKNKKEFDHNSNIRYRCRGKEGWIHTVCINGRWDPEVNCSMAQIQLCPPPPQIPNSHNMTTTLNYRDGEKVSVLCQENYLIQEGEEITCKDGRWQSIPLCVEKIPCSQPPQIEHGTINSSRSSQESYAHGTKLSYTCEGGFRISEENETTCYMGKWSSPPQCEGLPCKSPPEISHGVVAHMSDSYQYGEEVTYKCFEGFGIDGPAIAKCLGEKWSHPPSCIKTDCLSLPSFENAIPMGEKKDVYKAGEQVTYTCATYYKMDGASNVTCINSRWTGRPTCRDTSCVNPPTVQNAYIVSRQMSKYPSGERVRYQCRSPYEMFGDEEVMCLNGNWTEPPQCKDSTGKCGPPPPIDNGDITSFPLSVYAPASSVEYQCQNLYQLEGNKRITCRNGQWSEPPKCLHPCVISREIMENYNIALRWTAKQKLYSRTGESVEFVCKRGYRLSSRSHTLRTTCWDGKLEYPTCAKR
Chain of fH1–4 (P08603 19-264): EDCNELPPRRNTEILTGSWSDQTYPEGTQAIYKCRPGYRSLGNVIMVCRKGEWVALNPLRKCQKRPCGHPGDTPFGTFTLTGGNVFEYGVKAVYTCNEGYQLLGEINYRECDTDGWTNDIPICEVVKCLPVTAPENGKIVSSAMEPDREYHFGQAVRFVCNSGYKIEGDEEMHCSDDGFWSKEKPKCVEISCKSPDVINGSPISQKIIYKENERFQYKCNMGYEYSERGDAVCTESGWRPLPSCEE

compstatin
Activation of immune cells and expression of pro-coagulative factors (immune cells): subsequent activation of immune cells and the expression of pro-coagulative factors | Filter-induced complement response (complement activation; addition to blood, hemodialysis, ref [15]): inhibited filter-induced complement response | Biomaterial-induced activation and surface adhesion of cells (cells): inhibition of complement activation largely attenuates biomaterial-induced activation and surface adhesion of cells

ASSGMCFTKKTVLC (disulfide 6-14 (inferred)) [4A1]
Effect on hemolytic assay as phage PIII fusion protein (sheep erythrocytes; peptide expressed as fusion protein with phage PIII domain (Supplemental Fig. 2)): affected

ASSSRCTYDHWCSH (disulfide 6-12 (inferred)) [5C6]
Inhibition of biomaterial-induced complement activation in undiluted plasma ([1]; immobilized on model biomaterial surface, undiluted lepirudin plasma): substantial inhibition of biomaterial-induced complement activation | Inhibition of complement, peptide coated directly onto polystyrene ([1]; peptide coated directly, no streptavidin-biotin conjugation): Neither factor H binding nor inhibition of complement was seen | Factor H-capturing activity (factor H [2]): high factor H-capturing activity while retaining its functional integrity; also recorded: able to capture factor H at high activity without interfering with its regulatory activity | Factor H binding, peptide coated directly onto polystyrene (factor H [3]): Neither factor H binding nor inhibition of complement was seen | Lysis of sheep erythrocytes (sheep erythrocytes; 5C6 up to 40 μM, lepirudin plasma 1:10 in VBS–Mg2+/EGTA, 37°C, 1 h, OD405): No lysis | Interference with factor H cell-surface binding / surface recognition (sheep erythrocytes; soluble 5C6 peptide, hemolytic assay (conclusion)): does not interfere with the cofactor activity or cell-surface binding properties of factor H; also recorded: did not interfere with the surface recognition properties of factor H

heparin
Plasma protein binding specificity (plasma proteins): broad binding specificity for plasma proteins | Dependence of inhibition on factor H capturing (complement activation; heparin coating, ref [55]): independent of factor H capturing by heparin | Biomaterial-induced complement activation (complement activation; highly concentrated heparin coating, ref [14], [53]–[55]): inhibited biomaterial-induced complement activation | Complement activation at low concentrations in the fluid phase (complement activation; ref [14], [60]): may actually enhance complement activation at low concentrations in the fluid phase | Biomaterial-induced activation and surface adhesion of cells (cells): inhibition of complement activation largely attenuates biomaterial-induced activation and surface adhesion of cells | Activation of cells (various cells): induces activation of various cells

ASSYDVGYSHDCRF [5-2C6]
Binding to fH1–4 (N-terminal regulatory region) (fH1–4): bound to the N-terminal regulatory region of factor H | Effect on cofactor assay as phage PIII fusion protein [4]: affected

B1: decay accelerating factor (CD55): AP regulator immobilized on surfaces (protein, UniProt P08174 35-353, looked up)
Complement decay-accelerating …: DCGLPPDVPNAQPALEGRTSFPEDTVITYKCEESFVKIPGEKDSVICLKGSQWSDIEEFCNRSCEVPTRLNSASLKQPYITQNYFPVGTVVEYECRPGYRREPSLSPKLTCLQNLKWSTAVEFCKKKSCPNPGEIRNGQIDVPGGILFGATISFSCNTGYKLFGSTSSFCLISGSSVQWSDPLPECREIYCPAPPQIDNGIIQGERDHYGYRQSVTYACNKGFTMIGEHSIYCTVNNDEGEWSGPPPECRGKSLTSKVPPTVQKPTTVNVPTTEVSPTSQKTTTKTTTPNAQATRSTPVSRTTKHFHETTPNKGSGTTS
modifications: immobilized on surfaces
Biomaterial-induced complement after immobilization of AP regulators (complement activation; immobilized regulator, ref [39]–[41]): attenuated biomaterial-induced complement
